Data from ChEMBL document CHEMBL5331120, “Stapled β-Hairpin Antimicrobial Peptides with Improved Stability and Activity against Drug-Resistant Gram-Negative Bacteria” (J Med Chem, 2023).
Values after ≈ are worked out from the molar mass of the structure shown. Active and inactive are the calls of the source. No cut-off for these calls is given here.

Assays:
Staphylococcus aureus = experiment: Antimicrobial activity against Staphylococcus aureus ATCC 29737 assessed as inhibition of bacterial growth incubated for 18 hrs by broth microdilution method; format: functional, organism-based
Outline: (§1)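 Standard broth microdilution in MHB. Overnight culture (37 °C, 120 rpm) adjusted to OD600 0.07 and diluted 1000× to 3 × 10^5 CFU/mL. Peptides serially diluted in triplicate, 18 h at 37 °C with 120 rpm shaking. Growth read as OD600; MIC is the lowest concentration with no visible growth. Colistin served as control for Gram-negatives, vancomycin for S. aureus.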

Erythrocyte = experiment: Hemolytic activity in human RBC upto 128 uM incubated for 1 hr by absorbance based analysis; format: toxicity, cell-based
Outline: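 Washed human RBCs from healthy volunteers at 4% in PBS. Peptide at 4–128 μM, 37 °C for 1 h. Supernatant after 1000g, 10 min spin read at OD540. 1% Triton X-100 gave full lysis; % hemolysis derived and HC50 estimated.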

Escherichia coli [1] = experiment: Antimicrobial activity against Escherichia coli ATCC 25922 assessed as fold increase in MIC compound pretreated for 1 hr with trypsin and measured after 18 hrs by broth microdilution method relative to control; format: functional; details: trypsin pretreatment 1 hr; MIC measured after 18 hrs
Outline: (§2)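 Peptide incubated with trypsin at a 1:2000 trypsin/peptide molar ratio (e.g., 1 mM peptide with 0.5 μM trypsin), 37 °C, 1 h. Reaction stopped at 80 °C for 10 min, then serially diluted against E. coli in MHB broth microdilution. Inoculum 3 × 10^5 CFU/mL, 37 °C, 120 rpm, 18 h, read by OD600, triplicates. Fold change in MIC taken versus untreated control.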

[2] = Stability of compound assessed as trypsin (unknown origin) mediated compound degradation by measuring parent compound remaining measured after 1 hr by RP-HPLC analysis; format: ADME, protein assay; details: human, read-out: Stability
Outline: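 Peptide with trypsin at a 1:2000 trypsin/peptide molar ratio, 37 °C, sampled at 15, 30, 60 and 90 min. Reaction stopped with an equal volume of 50% acetonitrile/1% TFA. Analysed on C18 RP-HPLC with UV at 220 nm; intact peptide given as % of AUC.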

Pseudomonas aeruginosa = experiment: Antimicrobial activity against Pseudomonas aeruginosa ATCC 9027 assessed as inhibition of bacterial growth incubated for 18 hrs by broth microdilution method; format: functional; outline: as §1
Escherichia coli [3] = experiment: Antimicrobial activity against Escherichia coli ATCC 25922 assessed as inhibition of bacterial growth incubated for 18 hrs by broth microdilution method; format: functional; outline: as §1
Escherichia coli [4] = experiment: Antimicrobial activity against colistin resistant Escherichia coli clinical isolate R1 harboring mcr-1 gene assessed as inhibition of bacterial growth incubated for 18 hrs by broth microdilution method; format: functional, organism-based
Outline: (§3)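 Overnight MHB culture (37 °C, 120 rpm) adjusted to OD600 0.07 (~10^8 CFU/mL), then diluted 1000× to 3 × 10^5 CFU/mL. Peptides serially diluted with the bacterial suspension in triplicate, shaken at 37 °C, 120 rpm for 18 h, then OD600 read. MIC is the lowest concentration with no visible growth. Colistin as positive control.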

Escherichia coli [5] = experiment: Antimicrobial activity against colistin/carbapenem resistant Escherichia coli clinical isolate R2 harboring mcr-1 and NDM-1 gene assessed as inhibition of bacterial growth incubated for 18 hrs by broth microdilution method; format: functional, organism-based; outline: as §3
Escherichia coli [6] = experiment: Antimicrobial activity against colistin resistant Escherichia coli clinical isolate R1 harboring mcr-1 gene assessed as fold reduction in MIC incubated for 18 hrs by broth microdilution method; format: functional
Escherichia coli [7] = experiment: Antimicrobial activity against colistin/carbapenem resistant Escherichia coli clinical isolate R2 harboring mcr-1 and NDM-1 gene assessed as fold reduction in MIC incubated for 18 hrs by broth microdilution method; format: functional
Escherichia coli [8] = experiment: Antimicrobial activity against colistin/carbapenem resistant Escherichia coli clinical isolate R3 harboring NDM-7 and OXA-181 gene assessed as fold reduction in MIC incubated for 18 hrs by broth microdilution method; format: functional
Escherichia coli [9] = experiment: Antimicrobial activity against Escherichia coli ATCC 25922 assessed as inhibition of bacterial growth compound pretreated for 1 hr with trypsin and measured after 18 hrs by broth microdilution method; format: functional, organism-based; outline: as §2
Escherichia coli [10] = experiment: Antimicrobial activity against Escherichia coli ATCC 25922 assessed as inhibition of bacterial growth incubated for 18 hrs in presence of 10% fetal bovine serum by broth microdilution method; format: functional, organism-based
Outline: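 E. coli broth microdilution in MHB containing 10% fetal bovine serum. Inoculum 3 × 10^5 CFU/mL, diluted from an OD600 0.07 suspension. Incubated 18 h at 37 °C with 120 rpm shaking, OD600 read, triplicates. Fold change in MIC calculated against control MIC.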

Row | remaining at 1 h [2] | Structure (SMILES) | Activity (Staphylococcus aureus) | Activity (Erythrocyte) | fold change (FC) (Escherichia coli [1]) | MIC (Pseudomonas aeruginosa) | MIC (Escherichia coli [3]) | Activity (Escherichia coli [4]) | Activity (Escherichia coli [5]) | Activity (Pseudomonas aeruginosa) | Activity (Escherichia coli [3]) | fold change (FC) (Escherichia coli [6]) | fold change (FC) (Escherichia coli [7]) | fold change (FC) (Escherichia coli [8]) | Activity (Escherichia coli [9]) | Activity (Escherichia coli [10])
1 | < 10% | CC(C)C[C@H](NC(=O)[C@H](CCCCN)NC(=O)[C@H](CC(C)C)NC(=O)[C@H](CCCCN)NC(=O)[C@@H]1CCC/C=C/CC[C@H](NC(=O)[C@H](CCCCN)NC(=O)[C@H](CC(C)C)NC(=O)[C@H](CCCCN)NC(=O)[C@@H](N)CC(C)C)C(=O)N[C@@H](CCCCN)C(=O)N2CCC[C@@H]2C(=O)NCC(=O)N[C@@H](CCCCN)C(=O)N1)C(=O)O | inactive | Non-Toxic | >=2 | – | – | – | – | – | – | – | – | – | – | –
2 | – | CC(C)C[C@H](NC(=O)[C@H](CCCCN)NC(=O)[C@@H]1CC/C=C/CC[C@H](NC(=O)[C@H](CCCCN)NC(=O)[C@@H](N)CC(C)C)C(=O)N[C@@H](CCCCN)C(=O)N[C@@H](CC(C)C)C(=O)N[C@@H](CCCCN)C(=O)N2CCCC2C(=O)NCC(=O)N[C@@H](CCCCN)C(=O)N[C@@H](CC(C)C)C(=O)N[C@@H](CCCCN)C(=O)N1)C(=O)O (single isomer, unassigned) | inactive | Non-Toxic | >=2 | 8 µM (≈ 12.7 µg/mL) | 8 µM (≈ 12.7 µg/mL) | Active | Active | – | – | – | – | – | – | –
3 | – | CC(C)C[C@@H]1NC(=O)[C@H](CCCCN)NC(=O)[C@@H]2CC/C=C/CC[C@H](NC(=O)[C@H](CCCCN)NC(=O)[C@H](CC(C)C)NC(=O)[C@H](CCCCN)NC(=O)[C@@H](N)CC/C=C/CC[C@@H](C(=O)O)NC(=O)[C@H](CCCCN)NC1=O)C(=O)N[C@@H](CCCCN)C(=O)N1CCC[C@@H]1C(=O)NCC(=O)N[C@@H](CCCCN)C(=O)N2 | inactive | Non-Toxic | – | – | – | – | – | inactive | inactive | 2 | 2 | 2 | Active | Active
4 | – | CC(C)C[C@@H]1NC(=O)[C@H](CCCCN)NC(=O)[C@@H]2CCC/C=C\CC[C@H](NC(=O)[C@H](CCCCN)NC(=O)[C@H](CC(C)C)NC(=O)[C@H](CCCCN)NC(=O)[C@@H](N)CC/C=C/CCC[C@@H](C(=O)O)NC(=O)[C@H](CCCCN)NC1=O)C(=O)N[C@@H](CCCCN)C(=O)N1CCC[C@@H]1C(=O)NCC(=O)N[C@@H](CCCCN)C(=O)N2 | inactive | Non-Toxic | – | – | – | – | – | inactive | inactive | 2 | 2 | 2 | Active | Active
5 | – | CC(C)C[C@@H]1NC(=O)[C@H](CCCCN)NC(=O)CNC(=O)[C@H]2CCCN2C(=O)[C@H](CCCCN)NC(=O)[C@H](CC(C)C)NC(=O)[C@H](CCCCN)NC(=O)[C@@H]2CC/C=C\CC[C@H](NC(=O)[C@H](CCCCN)NC1=O)C(=O)N[C@@H](CCCCN)C(=O)N[C@H](C(=O)O)CC/C=C\CC[C@H](N)C(=O)N[C@@H](CCCCN)C(=O)N2 | inactive | Non-Toxic | – | – | – | – | – | inactive | inactive | – | – | – | Active | Active
6 | < 10% | CC(C)C[C@H](NC(=O)[C@H](CCCCN)NC(=O)[C@@H]1CCC/C=C/CC[C@H](NC(=O)[C@H](CCCCN)NC(=O)[C@@H](N)CC(C)C)C(=O)N[C@@H](CCCCN)C(=O)N[C@@H](CC(C)C)C(=O)N[C@@H](CCCCN)C(=O)N2CCCC2C(=O)NCC(=O)N[C@@H](CCCCN)C(=O)N[C@@H](CC(C)C)C(=O)N[C@@H](CCCCN)C(=O)N1)C(=O)O (single isomer, unassigned) | inactive | Non-Toxic | >=2 | 8 µM (≈ 12.8 µg/mL) | 8 µM (≈ 12.8 µg/mL) | – | – | – | – | – | – | – | – | –
